According to ChEMBL document CHEMBL2029267, “Rapid assembly of a library of lipophilic iminosugars via the thiol-ene reaction yields promising pharmacological chaperones for the treatment of Gaucher disease” (J Med Chem, 2012):
Where a chain is given by its changes, count along the chain named. Calls of active or inactive are those of the source. No cut-off for these calls is given here.

What was measured:
[1] = molecular target: T1, Lysosomal acid glucosylceramidase (Homo sapiens, UniProt P04062); assay: Competitive inhibition of wild type human glucocerebrosidase using 4-methylumbelliferyl beta-D-glucopyranoside as substrate after 15 mins by Dixon and Line-Weaver Burk plot analysis […]
T1 sequence (P04062 whole entry): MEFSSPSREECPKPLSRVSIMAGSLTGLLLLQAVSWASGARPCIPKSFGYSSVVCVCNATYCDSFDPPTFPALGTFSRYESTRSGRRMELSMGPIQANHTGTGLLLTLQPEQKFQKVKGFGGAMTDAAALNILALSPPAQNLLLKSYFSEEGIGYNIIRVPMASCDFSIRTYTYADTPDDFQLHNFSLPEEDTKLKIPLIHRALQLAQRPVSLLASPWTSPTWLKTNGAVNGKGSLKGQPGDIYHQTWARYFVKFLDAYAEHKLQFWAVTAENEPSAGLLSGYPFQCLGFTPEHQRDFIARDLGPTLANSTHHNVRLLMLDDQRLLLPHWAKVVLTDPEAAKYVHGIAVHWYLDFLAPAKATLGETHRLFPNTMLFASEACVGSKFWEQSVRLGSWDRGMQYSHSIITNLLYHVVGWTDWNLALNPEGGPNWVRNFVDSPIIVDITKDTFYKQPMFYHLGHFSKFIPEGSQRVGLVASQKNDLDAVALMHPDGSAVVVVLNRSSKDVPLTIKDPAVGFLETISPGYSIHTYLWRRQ

[2] = molecular target: Lysosomal alpha-glucosidase (Homo sapiens) (UniProt P10253); assay: Inhibition of human lysosomal alpha-glucosidase using 4-methylumbelliferyl alpha-D-glucopyranoside as substrate at 200 uM by fluorimetric analysis
In short: (§1)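 Enzyme source was a lysosomal-enzyme-enriched ConA-bound human placental fraction, run in 100 mM citrate–phosphate pH 4.5 with 0.025% human serum albumin at 37 °C. Compound was tested at 200 μM in triplicate. An equal volume of 4-MU substrate was added: α-Glc 3.0 mM (α-glucosidase), α-Gal 1.0 mM (α-galactosidase), β-Gal 0.5 mM (β-galactosidase). Reactions were stopped with 4-fold excess 100 mM aminomethylpropanol and fluorescence read at 365/460 nm.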

[3] = molecular target: T2, Lysosomal acid glucosylceramidase (Homo sapiens) (UniProt P04062); assay: Thermal denaturation of human glucocerebrosidase by differential scanning fluorimetry assessed as change in melting temperature at 100 uM and pH 7
T2 sequence (whole entry): T1 sequence (P04062 whole entry)

[4] = test system: T3, Lysosomal acid glucosylceramidase (Homo sapiens), P04062 [N409S]; assay: Activation of intracellular glucocerebrosidase p.N370S mutant in gaucher patient fibroblast using 4-methylumbelliferyl beta-D-glucopyranoside as substrate relative to control
T3 sequence (whole entry): T1 sequence (P04062 whole entry) with N409S

[5] = Cytotoxicity against gaucher patient fibroblast assessed as decrease in cell viability at 10 uM after 5 days by alamar blue assay; type: cell-based; conditions: human, 120 h
In short: (§2)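 Viability of GD patient fibroblasts grown with compound at 10, 33 and 100 μM was read by a resazurin-based spectrophotometric assay.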

[6] = organism: Homo sapiens; assay: Inhibition of human lysosomal alpha-galactosidase using 4-methylumbelliferyl alpha-D-galactopyranoside as substrate at 200 uM by fluorimetric analysis; in short: as §1
[7] = organism: Homo sapiens; assay: Activation of intracellular glucocerebrosidase p.L444P mutant in gaucher patient fibroblast using 4-methylumbelliferyl beta-D-glucopyranoside as substrate relative to control
[8] = test system: T3, Lysosomal acid glucosylceramidase (Homo sapiens), P04062 [N409S]; assay: Activation of intracellular glucocerebrosidase p.N370S mutant in gaucher patient fibroblast using 4-methylumbelliferyl beta-D-glucopyranoside as substrate assessed as concentration at which 50% of maximum increase in activity
[9] = molecular target: T4, Cytosolic beta-glucosidase (Homo sapiens, UniProt Q9H227); assay: Inhibition of human cytosolic beta-glucosidase using 4-methylumbelliferyl beta-D-glucopyranoside as substrate after 15 mins by fluorimetric analysis
T4 sequence (Q9H227 whole entry): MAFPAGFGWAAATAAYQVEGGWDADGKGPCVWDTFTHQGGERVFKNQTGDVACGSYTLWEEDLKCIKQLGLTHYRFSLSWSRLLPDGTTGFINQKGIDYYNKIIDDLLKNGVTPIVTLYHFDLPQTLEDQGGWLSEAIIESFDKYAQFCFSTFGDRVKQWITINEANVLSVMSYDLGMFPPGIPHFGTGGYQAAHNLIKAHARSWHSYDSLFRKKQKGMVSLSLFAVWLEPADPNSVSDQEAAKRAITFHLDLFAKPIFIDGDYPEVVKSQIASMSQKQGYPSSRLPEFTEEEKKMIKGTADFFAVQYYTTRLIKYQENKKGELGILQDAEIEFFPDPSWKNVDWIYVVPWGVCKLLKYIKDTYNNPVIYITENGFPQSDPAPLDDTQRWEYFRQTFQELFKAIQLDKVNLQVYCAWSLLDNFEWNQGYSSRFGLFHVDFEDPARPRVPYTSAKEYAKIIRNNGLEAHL
In short: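 Purified human cytosolic neutral β-glucosidase was preincubated 15 min at room temperature with a 3-fold compound dilution series. An equal volume of 10 mM 4-MU β-D-glucoside in 100 mM citrate–phosphate pH 7.0 was added, then incubated 30 min at 37 °C. The reaction was stopped with 4-fold excess 100 mM 2-amino-2-methylpropanol and read at ex 365/em 460 nm. IC50 came from nonlinear fitting.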

[10] = organism: Homo sapiens; assay: Activation of intracellular glucocerebrosidase p.L444P mutant in gaucher patient fibroblast using 4-methylumbelliferyl beta-D-glucopyranoside as substrate assessed as concentration at which 50% of maximum increase in activity
[11] = organism: Homo sapiens; assay: Activation of beta-N-acetyl hexosaminidase in gaucher patient fibroblast using 4-methylumbelliferyl N-acetyl-beta-D-glucosaminide as substrate
In short: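 Patient fibroblasts (GD, homozygous mutant GBA) grown in α-MEM with 10% FCS at 37 °C, CO2, with compound for 5 days. Lysates prepared in pH 5.5 citrate–phosphate with Triton X-100 and taurocholate. Lysosomal β-N-acetyl hexosaminidase activity read with fluorogenic 4-MU N-acetyl-β-D-glucosaminide at each compound concentration.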

[12] = molecular target: T5, Beta-galactosidase (Homo sapiens) (UniProt P16278); assay: Inhibition of human lysosomal beta-galactosidase using 4-methylumbelliferyl beta-Dgalactopyranoside as substrate at 200 uM by fluorimetric analysis; in short: as §1
T5 sequence (whole entry): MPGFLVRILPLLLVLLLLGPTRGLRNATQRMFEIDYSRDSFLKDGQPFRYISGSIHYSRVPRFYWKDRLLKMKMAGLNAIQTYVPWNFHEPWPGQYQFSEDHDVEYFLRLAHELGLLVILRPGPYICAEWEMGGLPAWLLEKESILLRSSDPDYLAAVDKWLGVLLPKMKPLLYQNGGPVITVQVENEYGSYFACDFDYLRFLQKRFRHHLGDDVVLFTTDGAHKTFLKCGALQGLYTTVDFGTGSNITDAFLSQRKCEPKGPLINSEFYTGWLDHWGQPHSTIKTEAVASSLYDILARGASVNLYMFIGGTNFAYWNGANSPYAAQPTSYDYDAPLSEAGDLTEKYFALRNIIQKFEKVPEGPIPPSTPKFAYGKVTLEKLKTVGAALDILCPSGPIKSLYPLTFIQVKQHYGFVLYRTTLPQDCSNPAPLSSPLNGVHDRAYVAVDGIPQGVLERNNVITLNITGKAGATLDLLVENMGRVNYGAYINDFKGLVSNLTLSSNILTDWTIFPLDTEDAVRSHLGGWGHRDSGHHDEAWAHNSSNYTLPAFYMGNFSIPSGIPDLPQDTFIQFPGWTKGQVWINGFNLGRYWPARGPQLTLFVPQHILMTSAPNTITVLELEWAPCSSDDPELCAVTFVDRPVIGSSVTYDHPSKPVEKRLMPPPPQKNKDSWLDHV

[13] = Cytotoxicity against gaucher patient fibroblast assessed as decrease in cell viability at 100 uM after 5 days by alamar blue assay; type: cell-based; conditions: human, 120 h; in short: as §2

Row | SMILES | Ki [1] | inhibition [2] | deltaTm [3] | fold change (FC) [4] | Activity [5] | inhibition [6] | fold change (FC) [7] | Activity [8] | IC50 [9] | Activity [10] | inhibition [11] | inhibition [12] | Activity [13]
1 | CCCCCCCCSCC[C@H]1NC[C@@H](O)[C@H](O)[C@H]1O.Cl | 0.4 nM | inactive | 20 K | 1.6 | Toxic | inactive | 1.2 | 1 nM | 2000 nM | 0.6 nM | Active | inactive | 
2 | CCCCCCSCC[C@H]1NC[C@@H](O)[C@H](O)[C@H]1O.Cl | 1.8 nM | inactive | 15 K | 2.1 |  | inactive | 1.3 | 2.7 nM |  | 0.6 nM |  | inactive | Toxic
